# Laboratory results: BindingDB's records for doi:10.1021/jm00346a020 (1982)
# Target: T1, Dihydrofolate reductase (Gallus gallus, UniProt P00378)
# T1 sequence (P00378 whole entry): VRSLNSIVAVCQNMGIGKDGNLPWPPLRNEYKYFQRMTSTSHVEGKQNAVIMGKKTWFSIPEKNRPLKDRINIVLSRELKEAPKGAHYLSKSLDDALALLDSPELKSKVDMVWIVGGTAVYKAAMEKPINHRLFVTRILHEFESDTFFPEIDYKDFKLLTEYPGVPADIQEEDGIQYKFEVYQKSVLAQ
# Assay: Inhibitory activity against chicken dihydrofolate reductase at pH 7.2.
row,Ki [µM],Structure (SMILES)
1,6.76,CCCCOCc1cccc(Cc2cnc(N)nc2N)c1
2,42.7,Nc1ncc(Cc2ccc([N+](=O)[O-])cc2)c(N)n1
3,10.2,COc1ccc(Cc2cnc(N)nc2N)cc1C(F)(F)F
4,229,"COCCOc1c(OC)cc(Cc2cnc(N)nc2N)cc1OC [5-[3,5-Dimethoxy-4-(2-methoxy-ethoxy)-benzyl]-pyrimidine-2,4-diamine]"
5,34.7,COc1ccc(Cc2cnc(N)nc2N)cc1OC [Diaveridine]
6,20,Nc1ncc(Cc2cccc(F)c2)c(N)n1
7,16.2,Nc1ncc(Cc2ccc(F)cc2)c(N)n1
8,19.1,Cc1cccc(Cc2cnc(N)nc2N)c1
9,9.77,Nc1ncc(Cc2cccc(Cl)c2)c(N)n1
10,97.7,CN(C)c1ccc(Cc2cnc(N)nc2N)cc1
11,55,Nc1ncc(Cc2ccc(OC(F)(F)F)cc2)c(N)n1
12,55,CC(=O)Nc1ccc(Cc2cnc(N)nc2N)cc1
13,19.5,Nc1ncc(Cc2ccccc2)c(N)n1
14,16.2,Nc1ncc(Cc2cccc(I)c2)c(N)n1

# Target: T2, Dihydrofolate reductase (Bos taurus, UniProt P00376)
# T2 sequence (P00376 whole entry): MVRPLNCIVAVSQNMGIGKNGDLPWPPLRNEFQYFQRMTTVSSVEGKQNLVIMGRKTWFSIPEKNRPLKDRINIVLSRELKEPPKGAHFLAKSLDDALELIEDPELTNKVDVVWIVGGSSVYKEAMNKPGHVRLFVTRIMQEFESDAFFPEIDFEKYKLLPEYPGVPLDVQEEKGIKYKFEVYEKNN
# Assay: Inhibitory activity against bovine liver dihydrofolate reductase at pH 7.2.
row,Ki [µM],Structure (SMILES)
1,3.72,Nc1ncc(Cc2ccc([N+](=O)[O-])cc2)c(N)n1
2,4.47,"COc1ccc(Cc2cnc(N)nc2N)cc1 [5-(4-Methoxy-benzyl)-pyrimidine-2,4-diamine]"
3,1.66,Nc1ncc(Cc2cccc(C(F)(F)F)c2)c(N)n1
4,2.19,COc1ccc(Cc2cnc(N)nc2N)cc1OC [Diaveridine]
5,3.09,Nc1ncc(Cc2ccc(F)cc2)c(N)n1
6,11,Nc1ccc(Cc2cnc(N)nc2N)cc1
7,1.55,Nc1ncc(Cc2cccc(Br)c2)c(N)n1
8,1.59,Nc1ncc(Cc2cccc(Cl)c2)c(N)n1
9,6.17,CN(C)c1ccc(Cc2cnc(N)nc2N)cc1
10,5.37,Cc1ccc(Cc2cnc(N)nc2N)cc1
11,2.82,CC(=O)Nc1ccc(Cc2cnc(N)nc2N)cc1[N+](=O)[O-]
12,3.8,Nc1ncc(Cc2ccc(Br)cc2)c(N)n1
13,25.7,Nc1ncc(Cc2ccc(O)c(O)c2)c(N)n1
14,2.51,Nc1ncc(Cc2ccc(Cl)cc2)c(N)n1

# Target: T2, Dihydrofolate reductase
# Assay: Inhibitory activity against bovine liver Dihydrofolate reductase at pH 7.2.
# How it was run: (§1)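 DHFR from chicken liver and from bovine liver, each assayed at pH 7.2 by the group's earlier-reported inhibition procedure. Potency is expressed as an apparent inhibition constant, reported as log(1/Ki app).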
row,Ki [µM],Structure (SMILES)
1,5.37,NC(=O)COc1cccc(Cc2cnc(N)nc2N)c1
2,3.55,"CCCCCCCOc1ccc(Cc2cnc(N)nc2N)cc1 [5-(4-Heptyloxy-benzyl)-pyrimidine-2,4-diamine]"
3,6.76,COCCOc1ccc(Cc2cnc(N)nc2N)cc1OCCOC
4,4.9,COCCOc1ccc(Cc2cnc(N)nc2N)cc1
5,2.82,CCCCCCOc1ccc(Cc2cnc(N)nc2N)cc1
6,2.63,COCCOc1cccc(Cc2cnc(N)nc2N)c1
7,407,Nc1ncc(Cc2cc(O)cc(O)c2)c(N)n1

# Target: T1, Dihydrofolate reductase
# Assay: Inhibitory activity against chicken Dihydrofolate reductase at pH 7.2.
# How it was run: as §1
row,Ki [µM],Structure (SMILES)
1,14.8,COCCOc1cccc(Cc2cnc(N)nc2N)c1
